# Assays:
# T47D [1] = test: Induction of apoptosis in human T47D cells assessed as caspase 3 activation after 24 hrs; type: functional, cell-based
# Summary of the method: (§1)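 Cell-based caspase-3 activation HTS assay. After compound exposure, the fluorogenic caspase-3 substrate N-(Ac-DEVD)-N-ethoxycarbonyl-R110 in caspase buffer was added and incubated 2 h at 37 °C. Fluorescence was read as RFU. Activation is the ratio of net RFU for treated samples to that of control samples. Values are means ± SEM of three or more experiments.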
# HCT-116 [2] = test: Induction of apoptosis in human HCT116 cells assessed as caspase 3 activation after 24 hrs; type: functional, cell-based; details: HCT-116, 24 h; summary of the method: as §1
# SNU-398 [3] = test: Induction of apoptosis in human SNU398 cells assessed as caspase 3 activation after 24 hrs; type: functional, cell-based; details: SNU-398, 24 h; summary of the method: as §1
# T47D [4] = test: Growth inhibition of human T47D cells after 48 hrs by CellTiter-Glo assay; type: functional
# Summary of the method: (§2)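 T47D, HCT116 and SNU398 cells from ATCC, run in 96-well format. Cells were exposed continuously to test compound for 48 h, then given CellTiter-Glo reagent, mixed by agitation, held 10–15 min at room temperature and read by luminescence. GI50 is the concentration giving 50% inhibition relative to untreated control cells. Values are means ± SEM of three experiments.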
# HCT-116 [5] = test: Growth inhibition of human HCT116 cells after 48 hrs by CellTiter-Glo assay; type: functional; details: HCT-116, 48 h; summary of the method: as §2
# SNU-398 [6] = test: Growth inhibition of human SNU398 cells after 48 hrs by CellTiter-Glo assay; type: functional; details: SNU-398, 48 h; summary of the method: as §2
Compound,EC50 (T47D [1]),EC50 (HCT-116 [2]),EC50 (SNU-398 [3]),GI50 (T47D [4]),GI50 (HCT-116 [5]),GI50 (SNU-398 [6])
C=CC[C@@]12CC3CO[C@](CC=C)(C1=O)[C@@]3(CC=C)C=C2C(=O)c1ccccc1,> 20000 nM,> 20000 nM,> 20000 nM,–,–,–
CC(C)=CC[C@@]12OC(C)(C)C3C[C@H](C=C4C(=O)C=C(c5ccccc5)O[C@]431)C2=O,5100 nM,5400 nM,2600 nM,1400 nM,1100 nM,1200 nM
CC(C)=CC[C@]12OC(C)(C)C3C[C@@]4(OC(c5ccccc5)=CC(=O)C4=C[C@@H]31)C2=O,4800 nM,3600 nM,2500 nM,1000 nM,900 nM,1200 nM
CC(C)=CC[C@@]12OC(C)(C)C3C[C@H](C=C4C(=O)c5ccccc5O[C@]431)C2=O,3000 nM,2300 nM,900 nM,200 nM,200 nM,200 nM
CC(C)=CCC[C@]1(C)C=Cc2c(O)c3c(c(CC=C(C)C)c2O1)O[C@]12C(C[C@H]4CC1C(C)(C)O[C@@]2(C/C=C(\C)C(=O)O)C4=O)C3=O (stereo partly drawn),> 20000 nM,> 20000 nM,> 20000 nM,> 20000 nM,> 20000 nM,> 20000 nM
CC(C)=CCC[C@]1(C)C=Cc2c(O)c3c(c(CC=C(C)C)c2O1)O[C@]12C(=C[C@@H]4C[C@H]1C(C)(C)O[C@@]2(C/C=C(/C)C(=O)O)C4=O)C3=O [GAMBOGIC ACID],700 nM,700 nM,700 nM,200 nM,100 nM,200 nM
C=CC[C@@]12C=C(C(=O)c3ccccc3)[C@]3(CC=C)C(CO[C@@]3(CC=C)C1=O)C2,> 20000 nM,> 20000 nM,> 20000 nM,> 20000 nM,> 20000 nM,> 20000 nM

# Further lines, results first:
EC50 (T47D [1]),EC50 (HCT-116 [2]),EC50 (SNU-398 [3]),GI50 (T47D [4]),GI50 (HCT-116 [5]),GI50 (SNU-398 [6]),Compound
> 20000 nM,> 20000 nM,> 20000 nM,> 20000 nM,> 20000 nM,> 20000 nM,C=CC[C@@]12OCC3C[C@H](CC4C(=O)c5ccccc5O[C@@]341)C2=O (stereo partly drawn)
2700 nM,1900 nM,1500 nM,300 nM,200 nM,300 nM,CC(C)=CC[C@]12OC(C)(C)C3C[C@@]4(Oc5ccccc5C(=O)C4=C[C@@H]31)C2=O
5900 nM,> 20000 nM,5100 nM,1400 nM,1500 nM,1500 nM,C=CC[C@]12OCC3C[C@@]4(Oc5ccccc5C(=O)C4=C[C@@H]31)C2=O
> 20000 nM,7100 nM,5700 nM,1600 nM,1600 nM,1900 nM,C=CC[C@@]12OCC3C[C@H](C=C4C(=O)c5ccccc5O[C@]431)C2=O

# From ChEMBL document CHEMBL1144751, “Synthesis of caged 2,3,3a,7a-tetrahydro-3,6-methanobenzofuran-7(6H)-ones: Evaluating the minimum structure for apoptosis induction by gambogic acid” (Bioorg Med Chem, 2008)
